# What was measured:
# Rattus norvegicus [1] = experiment: In vivo anti-inflammatory activity determined by rat carrageenan paw edema method at 10 mg/kg perorally; type: functional; conditions: route oral
# [2] = target: T1, Prostaglandin G/H synthase 2 (Homo sapiens) (UniProt P35354); conditions: Blood; at 10 µM
# T1 sequence (whole entry): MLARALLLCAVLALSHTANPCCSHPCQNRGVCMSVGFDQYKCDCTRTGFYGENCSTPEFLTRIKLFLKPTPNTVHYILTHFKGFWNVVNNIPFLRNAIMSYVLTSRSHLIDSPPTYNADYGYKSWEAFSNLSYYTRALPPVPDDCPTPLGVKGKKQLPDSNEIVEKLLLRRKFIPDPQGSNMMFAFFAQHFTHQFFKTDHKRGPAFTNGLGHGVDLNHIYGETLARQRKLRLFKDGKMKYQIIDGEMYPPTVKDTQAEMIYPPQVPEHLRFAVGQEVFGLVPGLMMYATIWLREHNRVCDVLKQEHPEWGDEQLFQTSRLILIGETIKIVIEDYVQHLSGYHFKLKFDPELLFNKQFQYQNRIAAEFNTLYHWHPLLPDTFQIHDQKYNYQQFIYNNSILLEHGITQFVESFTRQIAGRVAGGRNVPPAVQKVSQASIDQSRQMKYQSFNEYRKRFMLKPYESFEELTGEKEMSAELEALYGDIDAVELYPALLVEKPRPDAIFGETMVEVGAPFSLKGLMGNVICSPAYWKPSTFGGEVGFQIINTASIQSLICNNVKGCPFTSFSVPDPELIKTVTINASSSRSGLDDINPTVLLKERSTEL
# [3] = target: T1, Prostaglandin G/H synthase 2 (Homo sapiens); conditions: Blood; at 1 µM
# [4] = target: Prostaglandin G/H synthase 1 (Homo sapiens, UniProt P23219); type: cell-based, U-937
# Prostaglandin G/H synthase 1, sequence (P23219 whole entry): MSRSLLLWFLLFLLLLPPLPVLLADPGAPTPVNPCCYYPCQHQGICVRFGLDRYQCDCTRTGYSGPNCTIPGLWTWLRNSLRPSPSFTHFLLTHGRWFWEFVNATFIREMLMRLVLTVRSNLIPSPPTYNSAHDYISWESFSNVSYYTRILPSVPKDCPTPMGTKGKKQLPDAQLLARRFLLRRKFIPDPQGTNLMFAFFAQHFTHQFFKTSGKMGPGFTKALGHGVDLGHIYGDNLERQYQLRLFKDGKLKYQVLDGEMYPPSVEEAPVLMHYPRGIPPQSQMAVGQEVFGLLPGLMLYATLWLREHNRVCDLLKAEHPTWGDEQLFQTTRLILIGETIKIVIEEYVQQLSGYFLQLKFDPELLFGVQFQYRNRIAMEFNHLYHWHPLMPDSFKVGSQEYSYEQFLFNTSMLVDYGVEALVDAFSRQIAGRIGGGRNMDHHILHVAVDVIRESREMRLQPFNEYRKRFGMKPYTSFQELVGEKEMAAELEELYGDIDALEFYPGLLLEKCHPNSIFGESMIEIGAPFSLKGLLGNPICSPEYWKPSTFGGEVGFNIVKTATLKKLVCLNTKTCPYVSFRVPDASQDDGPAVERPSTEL
# Rattus norvegicus [5] = experiment: In vivo anti-inflammatory activity by air pouch model at 1 mg/kg perorally in rat.; type: functional; conditions: route oral
# Method in brief: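 Rat air pouch: sterile air (20 mL) was injected subcutaneously, with 10 mL refills every 2 days. On day 7, 2 mL of 1% lambda-carrageenan in saline was injected into the pouch. Compound was given orally (suspension in 1% CMC/Tween-80, 10 mL/kg) 0.5 h before carrageenan. At 6 h, exudate was collected and centrifuged, and supernatant PGE2 was measured by ELISA.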
Compound,inhibition in vivo at 10 mg/kg (Rattus norvegicus [1]) [%],inhibition [2] [%],inhibition [3] [%],IC50 [4] [µM],inhibition in vivo at 1 mg/kg (Rattus norvegicus [5]) [%]
CCOc1ccc(-c2c(Cl)ncn2-c2ccc(S(C)(=O)=O)cc2)cc1F,14.1,95.2,96.5,> 10,
CS(=O)(=O)c1ccc(-n2cnc(Cl)c2-c2ccc(F)cc2F)cc1,8.6,100,79.6,23.8,
CCc1ncn(-c2ccc(S(C)(=O)=O)cc2)c1-c1ccc(F)cc1,,3.8,,> 10,
CS(=O)(=O)c1ccc(-n2cnc(Cc3ccccc3)c2-c2ccc(F)cc2)cc1,,60.5,,> 10,
CS(=O)(=O)c1ccc(-n2cnc(Cl)c2-c2cccc(F)c2)cc1,22.8,100,51.9,> 10,
CC(=O)Nc1ccc(-c2c(Cl)ncn2-c2ccc(S(C)(=O)=O)cc2)cc1,,,,> 10,
CS(=O)(=O)c1ccc(-n2c(-c3ccc(F)cc3)cnc2CO)cc1,,27.4,,> 10,
CCCOc1ccc(-c2c(Cl)ncn2-c2ccc(S(C)(=O)=O)cc2)cc1,,,0,> 10,
CCCc1ccc(-c2c(Cl)ncn2-c2ccc(S(C)(=O)=O)cc2)cc1,0,91.9,60,> 10,
C=CCc1ncn(-c2ccc(S(C)(=O)=O)cc2)c1-c1ccc(F)cc1,,3.4,,> 10,
CS(=O)(=O)c1ccc(-n2cnc(Cl)c2-c2cc(Br)co2)cc1,,,,> 1,
CS(=O)(=O)c1ccc(-n2c(CO)nc(Cl)c2-c2ccc(F)cc2)cc1,,2.4,,> 10,
CCOc1ccc(-c2c(Cl)ncn2-c2ccc(S(C)(=O)=O)cc2)cc1,16.3,100,100,> 10,
COC(=O)c1ncc(-c2ccc(S(C)(=O)=O)cc2)n1-c1ccc(F)cc1,,39.1,,> 10,
CC1Cc2cc(-c3c(Cl)ncn3-c3ccc(S(C)(=O)=O)cc3)ccc2O1 (stereo not given),,59.9,,> 10,
CS(=O)(=O)c1ccc(-n2c(-c3ccc(F)cc3)cnc2C(=O)c2ccccc2)cc1,,0,,> 10,
CS(=O)(=O)c1ccc(-n2cnc(Cl)c2-c2ccc(N)cc2)cc1,15.3,71.6,,> 10,
CS(=O)(=O)c1ccc(-c2cnc(C=O)n2-c2ccc(F)cc2)cc1,27.5,70.9,,> 10,
CS(=O)(=O)c1ccc(-n2cnc(Cl)c2-c2cccnc2)cc1,19,100,74.9,> 10,
CS(=O)(=O)c1ccc(-n2c(-c3ccc(F)cc3)cnc2Cl)cc1,,,,> 10,

Compound,inhibition in vivo at 10 mg/kg (Rattus norvegicus [1]) [%],inhibition [2] [%],inhibition [3] [%],IC50 [4] [µM],inhibition in vivo at 1 mg/kg (Rattus norvegicus [5]) [%]
CS(=O)(=O)c1ccc(-c2cnc(C(=O)c3ccccc3)n2-c2ccc(F)cc2)cc1,,95,,> 10,
CS(=O)(=O)c1ccc(-c2c(Cl)nc(Cl)n2-c2ccc(F)cc2)cc1,,51.6,,> 10,
CC(C)Oc1ccc(-c2c(Cl)ncn2-c2ccc(S(C)(=O)=O)cc2)cc1,,,,> 10,
Cc1nc(Cl)c(-c2ccc(F)cc2)n1-c1ccc(S(C)(=O)=O)cc1,,27.5,,> 10,
COc1ccc(-c2c(Cl)ncn2-c2ccc(S(N)(=O)=O)cc2)cc1Cl,24,99.9,,1.2,
CSc1ccc(-c2c(Cl)ncn2-c2ccc(S(C)(=O)=O)cc2)cc1,21.7,88.5,49,0.9,
CCOc1ccc(-c2c(Cl)ncn2-c2ccc(S(N)(=O)=O)cc2)cc1Cl,18.5,99.9,26.8,15.5,
CS(=O)(=O)c1ccc(-c2cnc(Br)n2-c2ccc(F)cc2)cc1,40.4,92.8,56.2,> 10,35.5
CCOc1cc(OCC)cc(-c2c(Cl)ncn2-c2ccc(S(C)(=O)=O)cc2)c1,,0,,> 10,
CS(=O)(=O)c1ccc(-n2cnc(Cl)c2-c2cc3ccccc3o2)cc1,,,,> 1,
Cc1ncn(-c2ccc(S(C)(=O)=O)cc2)c1-c1ccc(F)cc1,,86.5,34.5,> 10,45
CS(=O)(=O)c1ccc(-n2cnc(Cl)c2-c2ccc3c(c2)CCO3)cc1,29,65.5,69.9,0.11,
CS(=O)(=O)c1ccc(-c2cnc(CF)n2-c2ccc(F)cc2)cc1,,16.8,,> 10,
Cc1ccc(-c2c(Cl)ncn2-c2ccc(S(C)(=O)=O)cc2)cc1F,22.6,100,75.1,> 10,18.5
NS(=O)(=O)c1ccc(-n2cnc(Cl)c2-c2ccc(Cl)nc2)cc1,18.1,97.6,19.6,> 10,
CS(=O)(=O)c1ccc(-n2cnc(Br)c2-c2ccc(F)cc2)cc1,,100,85.2,> 10,91.4
CCS(=O)(=O)c1ccc(-c2c(Cl)ncn2-c2ccc(S(C)(=O)=O)cc2)cc1,,,,> 10,
CS(=O)(=O)c1ccc(-n2c(Cl)nc(Cl)c2-c2ccc(F)cc2)cc1,,0,,> 10,
CCOc1ccc(-c2c(Cl)ncn2-c2ccc(S(N)(=O)=O)cc2)cc1F,30.3,100,57,76,
CS(=O)(=O)c1ccc(-c2c(Cl)ncn2-c2ccc(F)cc2)cc1,,15.3,,> 10,

Compound,inhibition in vivo at 10 mg/kg (Rattus norvegicus [1]) [%],inhibition [2] [%],inhibition [3] [%],IC50 [4] [µM],inhibition in vivo at 1 mg/kg (Rattus norvegicus [5]) [%]
COc1cc(-c2c(Cl)ncn2-c2ccc(S(C)(=O)=O)cc2)ccc1C,9.2,100,77.1,> 10,
CS(=O)(=O)c1ccc(-n2cnc(Cl)c2-c2ccc(OC(F)(F)F)cc2)cc1,,,,> 10,
CCSc1ccc(-c2c(Cl)ncn2-c2ccc(S(C)(=O)=O)cc2)cc1,12.3,97.3,76.7,> 10,
CS(=O)(=O)c1ccc(-n2cnc(Cl)c2-c2ccc(Cl)cc2)cc1,9.1,100,88.4,> 10,
COc1ccc(-c2c(Cl)ncn2-c2ccc(S(C)(=O)=O)cc2)c(F)c1,33,100,100,0.11,
Cc1nc(Cl)n(-c2ccc(F)cc2)c1-c1ccc(S(C)(=O)=O)cc1,,42.6,,> 10,
Cc1cc(-c2c(Cl)ncn2-c2ccc(S(C)(=O)=O)cc2)ccc1Cl,,100,,4,
COc1c(Cl)cc(-c2c(Cl)ncn2-c2ccc(S(C)(=O)=O)cc2)cc1Cl,16.5,99.8,37.3,> 10,
CS(=O)(=O)c1ccc(-c2cncn2-c2ccc(F)cc2)cc1,,63.4,,> 10,
CCCCCc1ncn(-c2ccc(S(C)(=O)=O)cc2)c1-c1ccc(F)cc1,,64.4,,> 10,
CS(=O)(=O)c1ccc(-c2cnc(CO)n2-c2ccc(F)cc2)cc1,,8.1,,> 10,
CS(=O)(=O)c1ccc(-n2cncc2-c2ccc(F)cc2)cc1,,56.9,,> 10,
CS(=O)(=O)c1ccc(-n2cnc(Cl)c2-c2ccccc2F)cc1,21.5,100,66.2,100,
CS(=O)(=O)c1ccc(-c2c(Br)ncn2-c2ccc(F)cc2)cc1,,36,,> 10,
CS(=O)(=O)c1ccc(-n2cnc(Cl)c2-c2cc(F)cc(F)c2)cc1,,61.6,,> 10,
CCOc1ccc(-c2c(Cl)ncn2-c2ccc(S(C)(=O)=O)cc2)cc1Cl,2,100,47.7,> 10,
COc1ccc(-c2c(Cl)ncn2-c2ccc(S(C)(=O)=O)cc2)cc1,33.4,100,100,1.3,
CC(C)c1ccc(-c2c(Cl)ncn2-c2ccc(S(C)(=O)=O)cc2)cc1,17,100,70,> 10,
Cc1ncc(-c2ccc(S(C)(=O)=O)cc2)n1-c1ccc(F)cc1,21.7,68,,> 10,

# Reference: ChEMBL document CHEMBL1145864, “Synthesis and structure-activity relationship of a new series of COX-2 selective inhibitors: 1,5-diarylimidazoles” (J Med Chem, 2003)
